Data set [1] has as its system Human immunodeficiency virus 1. The data set can be described thus: Antiviral activity against HIV1 in human C8166 cells assessed as prevention of virus-induced cytopathic effect. The note with it: Human immunodeficiency virus 1, C8166. In kind it is functional, organism-based. Put shortly:
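HIV-1 infection of C8166 cells, with protection measured as inhibition of virus-induced cytopathic effects and reported as EC50. Cytotoxicity in the same cells was determined in parallel. AZT served as positive control.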
Background: Damage to the host cells serves as the signal in cytopathic effect assays.

Data set [2] in a line: Cytotoxicity against human C8166 cells by MTT assay. In kind it is cell-based. Put shortly: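 MTT viability assay on C8166 cells, reported as CC50. It was run in parallel with the HIV-1 cytopathic-effect assay, with AZT as positive control.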
(In general: Tetrazolium assays rely on reduction of a dye to a coloured formazan, in cell work by metabolically active cells.)

Data set [3] is described as follows: Selectivity index, Ratio of CC50 for human C8166 cells to EC50 for HIV1.

Molecules are shown by their SMILES.

The term EC50 denotes the concentration needed to bring the measured effect to its halfway point. A word on the CC50: it is the concentration at which the toxic effect on the cells reaches its halfway point. A high value points to lower toxicity to the cells.

Consider `C/C=C(/C)C(=O)O[C@@H]1c2cc3c(c(OC)c2-c2c(cc4c(c2OC)OCO4)[C@@H](O)[C@H](C)[C@@H]1C)OCO3` [SCHISANTHERIN L], for which, in data set [1], the EC50 came to 138 µM. The compound further returned a 50% cytotoxic concentration (CC50) in data set [2] of over 200 µM.
The like results for `COc1ccc(CC(C)C(C)C(O)c2cc(O)c(OC)c(OC)c2)cc1OC` (centres undefined) [KADANGUSTIN H] were, in that order, 27 µM and 30.7 µM.
In the same order, the values of `COc1cc2c(c(OC)c1OC)-c1c(cc(OC)c(OC)c1OC)[C@@H]1O[C@H]2[C@H](C)[C@@H]1C` [KADSULIGNAN N] are 43.6 µM and 382 µM.
As for `COc1cc(C(O)C(C)C(C)Cc2cc(OC)c3c(c2)OCO3)cc(O)c1OC` (centres undefined) [KADANGUSTIN I], in data set [1], the EC50 came to 21.5 µM. Moreover, the 50% cytotoxic concentration (CC50) in data set [2] worked out at 35.1 µM.
The like results for `C/C=C(/C)C(=O)Oc1c(OC)c(OC)cc2c1-c1c(cc(O)c(OC)c1OC)[C@@H](O)[C@H](C)[C@H](C)C2` [SCHISANTHERIN F] were, in that order, 95.2 µM and over 200 µM.
The like results for `COc1cc2c(c(O)c1OC)-c1c(cc(OC)c(OC)c1OC)[C@@H](OC(C)=O)[C@H](C)[C@H](C)[C@@H]2OC(=O)/C=C/c1ccccc1` [KADANGUSTIN D] were, in that order, 25.4 µM and 97.5 µM.
As to `COc1cc2c(c(O)c1OC)-c1c(cc(OC)c(OC)c1OC)[C@@H](OC(C)=O)[C@H](C)[C@H](C)[C@@H]2O` [KADANGUSTIN A], in data set [1], the EC50 is over 200 µM. The same compound gave a CC50 in data set [2] of over 200 µM.
As to `C/C=C(/C)C(=O)O[C@@H]1c2cc(OC)c(OC)c(O)c2-c2c(cc(OC)c(OC)c2OC)[C@@H](OC(C)=O)[C@H](C)[C@@H]1C` [KADANGUSTIN F], the concentration giving a half-maximal response (EC50) in data set [1] was found to be 72.6 µM. The same compound had a CC50 in data set [2] of 160 µM.
The like results for `COc1cc2c(c(O)c1OC)-c1c(cc(OC)c(OC)c1OC)[C@@H](OC(C)=O)[C@H](C)[C@H](C)[C@@H]2OC(=O)c1ccccc1` [KADANGUSTIN E] were, in that order, 60.8 µM and 138 µM.
Take `COc1cc2c(c(O)c1OC)-c1c(cc(OC)c(OC)c1OC)[C@@H](OC(C)=O)[C@H](C)[C@](C)(O)[C@@H]2OC(=O)/C=C/c1ccccc1` [KADANGUSTIN C]: the EC50 in data set [1] stood at 38.3 µM. The half-maximal cytotoxic concentration (CC50) in data set [2] was 190 µM.
The like results for `COc1ccc([C@H]2Oc3c(OC)cc(C=O)cc3[C@@H]2C)cc1O` [PERSEAL F] were, in that order, 40.9 µM and 270 µM.
The like results for `COc1cc2c(c(O)c1OC)-c1c(cc3c(c1OC)OCO3)[C@@H](O)[C@H](C)[C@H](C)C2` [BINANKADSURIN A] were, in that order, 3.86 µM and 227 µM.
The like results for `COc1cc(C[C@@H](C)[C@@H](C)Cc2ccc(O)c(OC)c2)ccc1O` [MESODIHYDROGUAIARETIC ACID] were, in that order, 15.6 µM and 49.1 µM.
Consider `COc1cc2c(c(OC)c1OC)-c1c(cc3c(c1OC)OCO3)[C@H]1O[C@@H]2[C@@H](C)[C@H]1C` [KADSULIGNAN L], for which the EC50 in data set [1] came out at 26.2 µM. Moreover, it took 361 µM to reach half-maximal cytotoxicity in data set [2] (CC50).
For the compound `C/C=C(\C)C(=O)O[C@@H]1c2cc(OC)c(OC)c(O)c2-c2c(cc(OC)c(OC)c2OC)[C@@H](OC(C)=O)[C@H](C)[C@@H]1C` [KADANGUSTIN G], in data set [1], the EC50 was 25.7 µM. The midpoint of cytotoxicity in data set [2], the CC50, lay at 72.2 µM.
For `COc1c2c(cc3c1-c1c(cc4c(c1OC)OCO4)[C@@H](O)[C@H](C)[C@H](C)C3=O)OCO2` [SCHISANTHERIN Q], the Ratio in data set [3] stood at 4.61. Moreover, the EC50 in data set [1] came to 45.9 µM. In addition, in data set [2], half-maximal cytotoxicity (CC50) was put at 212 µM.
Regarding `COc1c2c(cc3c1-c1c(cc4c(c1OC)OCO4)[C@@H](O)[C@@H](C)[C@@H](C)[C@@H]3O)OCO2` [SCHISANTHERIN P], the concentration for a half-maximal effect (EC50) in data set [1] is 156 µM. Moreover, the half-maximal cytotoxic concentration (CC50) in data set [2] is over 200 µM.
In the same order, the values of `C=CCc1cc(OC)c2c(c1)[C@H](CO)[C@@H](c1ccc(O)c(OC)c1)O2` are 13.1 µM and 38.1 µM.
The like results for `COc1ccc(C(c2ccc(OC)c(OC)c2)C(C)C(C)CO)cc1OC` (centres undefined) [KADANGUSTIN J] were, in that order, 44.7 µM and 247 µM.
The like results for `COc1c2c(cc3c1-c1c(cc4c(c1OC)OCO4)[C@@H](OC(C)=O)[C@H](C)[C@H](C)[C@@H]3O)OCO2` [KADANGUSTIN B] were, in that order, 150 µM and over 200 µM.
Regarding `COc1c2c(cc3c1-c1c(cc4c(c1OC)OCO4)[C@@H](O)[C@@H](C)[C@@H](C)C3)OCO2` [GOMISIN R], in data set [1], the concentration giving a half-maximal response (EC50) came out at 54.6 µM. It took 221 µM to reach half-maximal cytotoxicity in data set [2] (CC50).
The like results for `COc1cc2c(c(O)c1OC)-c1c(cc(O)c(OC)c1OC)[C@@H](O)[C@H](C)[C@H](C)C2` [DEANGELOYLSCHISANTHERIN F] were, in that order, 199 µM and 281 µM.
`C/C=C(/C)C(=O)O[C@@H]1c2cc(OC)c(OC)c(OC)c2-c2c(cc3c(c2OC)OCO3)[C@@H](OC(C)=O)[C@H](C)[C@]1(C)O` [KADSURARIN]: the EC50 in data set [1] worked out at 168 µM. The CC50 in data set [2] is over 200 µM.
In the same order, the values of `COc1c2c(cc3c1-c1c(cc4c(c1OC)OCO4)[C@@H]1O[C@H]3[C@H](C)[C@@H]1C)OCO2` [EPOXIDESCHISANDRIN C] are 9.35 µM and 220 µM.

The values are drawn from ChEMBL document CHEMBL1149833, “Lignans from Kadsura angustifolia” (J Nat Prod, 2008).
